# ChEMBL document CHEMBL1153766, “Regioselective reaction: synthesis and pharmacological study of Mannich bases containing ibuprofen moiety” (2009)
# Active and inactive are the calls of the source. No cut-off for these calls is given here.
# How the values were obtained:
# Rattus norvegicus [1] = assay: Antiinflammatory activity against Wistar albino rat assessed as inhibition of carrageenan-induced paw edema at 20 mg/kg, po administered 30 mins prior to carrageenan challenge measured after 1 hrs; type: functional
# In short: (§1)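 Carrageenan paw oedema in Wistar albino rats (Winter method). Compounds given orally at 20 mg/kg as a suspension in 1% carboxymethyl cellulose, 30 min before 0.1 mL of 1% w/v carrageenan injected into the plantar region of the paw. Paw volume measured by plethysmography at 30, 60, 90, 120, 150 and 180 min. Inhibition calculated relative to vehicle controls. Mean ± SEM.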
# Staphylococcus aureus = assay: Antimicrobial activity against Staphylococcus aureus at 1000 ug after 24 to 48 hrs by well diffusion method; type: functional, organism-based
# In short: (§2)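 Agar well diffusion against Staphylococcus aureus, Escherichia coli and Aspergillus. Compounds dissolved in DMF (10 mg in 10 mL), and the solution placed into wells cut with a borer. Plates incubated at 37 °C for 24–48 h, then inspected.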
# Rattus norvegicus [2] = assay: Antiinflammatory activity against Wistar albino rat assessed as inhibition of carrageenan-induced paw edema at 20 mg/kg, po administered 30 mins prior to carrageenan challenge measured after 1.5 hrs; type: functional; in short: as §1
# Rattus norvegicus [3] = assay: Antiinflammatory activity against Wistar albino rat assessed as inhibition of carrageenan-induced paw edema at 20 mg/kg, po administered 30 mins prior to carrageenan challenge measured after 2 hrs; type: functional; in short: as §1
# Mus musculus = assay: Analgesic activity against Swiss albino mouse assessed as increase in paw licking or jump response at 10 mg/kg, po after 1.5 hrs by hot plate method; type: functional
# In short: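 Hot-plate test in Swiss albino mice, 6 per group. Compounds given orally by gavage as a suspension in 1% carboxymethyl cellulose, 10 mg/kg. Animals placed on a plate held at 55 ± 1 °C, with paw licking or jumping as the end point. Reaction time recorded at 30, 60 and 90 min after dosing. Percentage increase in reaction time calculated using the maximum tolerated reaction time. Mean ± SEM.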
# Rattus norvegicus [4] = assay: Antiinflammatory activity against Wistar albino rat assessed as inhibition of carrageenan-induced paw edema at 20 mg/kg, po administered 30 mins prior to carrageenan challenge measured after 3 hrs; type: functional; in short: as §1
# Rattus norvegicus [5] = assay: Antiinflammatory activity against Wistar albino rat assessed as inhibition of carrageenan-induced paw edema at 20 mg/kg, po administered 30 mins prior to carrageenan challenge measured after 2.5 hrs; type: functional; in short: as §1
# Escherichia coli = assay: Antimicrobial activity against Escherichia coli at 1000 ug after 24 to 48 hrs by well diffusion method; type: functional, organism-based; in short: as §2
# Aspergillus = assay: Antimicrobial activity against Aspergillus at 1000 ug after 24 to 48 hrs by well diffusion method; type: functional, organism-based; in short: as §2
# Rattus norvegicus [6] = assay: Antiinflammatory activity against Wistar albino rat assessed as inhibition of carrageenan-induced paw edema at 20 mg/kg, po administered 30 mins prior to carrageenan challenge measured after 0.5 hrs; type: functional; in short: as §1
Compound,inhibition in vivo at 20 mg/kg (Rattus norvegicus [1]) [%],Activity (Staphylococcus aureus),inhibition in vivo at 20 mg/kg (Rattus norvegicus [2]) [%],inhibition in vivo at 20 mg/kg (Rattus norvegicus [3]) [%],Activity (Mus musculus) [%],inhibition in vivo at 20 mg/kg (Rattus norvegicus [4]) [%],inhibition in vivo at 20 mg/kg (Rattus norvegicus [5]) [%],Activity (Escherichia coli),Activity (Aspergillus),inhibition in vivo at 20 mg/kg (Rattus norvegicus [6]) [%]
CC(C)Cc1ccc(C(C)c2nn(CN3CCOCC3)c(=S)n2/N=C/c2ccc(Cl)cc2)cc1 (centres undefined),42,inactive,61,61,76.49,74,73,inactive,inactive,90
O=C(O)Cc1ccccc1Nc1c(Cl)cccc1Cl [DICLOFENAC],59,–,70,87,79.24,65,69,–,–,83
CC(C)Cc1ccc(C(C)c2nn(CN(c3ccccc3)c3ccccc3)c(=S)n2/N=C/c2ccc(Br)cc2)cc1 (centres undefined),10,inactive,38,38,–,57,57,inactive,inactive,9
CC(C)Cc1ccc(C(C)C(=O)O)cc1 (centres undefined) [IBUPROFEN],18,–,25,36,–,42,39,–,–,20
CC(C)Cc1ccc(C(C)c2nn(CN3CCOCC3)c(=S)n2/N=C/c2ccc([N+](=O)[O-])cc2)cc1 (centres undefined),52,inactive,65,54,79.6,73,71,inactive,inactive,12
CC(C)Cc1ccc(C(C)c2nnc(S)n2N)cc1 (centres undefined),32,inactive,46,45,–,56,50,inactive,inactive,30
Cc1ccc(/C=N/n2c(C(C)c3ccc(CC(C)C)cc3)nn(CN3CCOCC3)c2=S)cc1 (centres undefined),23,inactive,64,60,64.32,68,67,inactive,inactive,0
CC(C)Cc1ccc(C(C)c2nnc(S)n2/N=C/c2ccc(Br)cc2)cc1 (centres undefined),16,inactive,65,60,–,72,70,inactive,inactive,0
CC(C)Cc1ccc(C(C)c2nn(CN3CCN(C)CC3)c(=S)n2/N=C/c2ccc([N+](=O)[O-])cc2)cc1 (centres undefined),70,inactive,82,68,70.75,74,75,inactive,inactive,38
CC(C)Cc1ccc(C(C)c2nnc(S)n2/N=C/c2ccc(Cl)cc2)cc1 (centres undefined),49,inactive,52,57,–,64,62,inactive,inactive,62
